# Results from ChEMBL document CHEMBL4513216, “Probing the Open Global Health Chemical Diversity Library for Multistage-Active Starting Points for Next-Generation Antimalarials” (ACS Infect Dis, 2020).
# Assay: Toxicity liver stage against HepG2, at 10uM
# Assay type: cell-based
# Set-up: test concentration 10 uM, cell line HepG2-A16-CD81EGFP
# Settings: human, HepG2-A16-CD81EGFP cells; read-out: INHIBITION
# Method in brief: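 Uninfected HepG2-A16-CD81EGFP cells, 3 × 10^3 per well, 1536-well, plated on prespotted compound at 10 μM final, parasite-free screening media added to match infected plates; puromycin 10 μM positive, DMSO 0.5% negative; run in parallel with 48 h PbLuc assay at 37 °C, 5% CO2; viability by CellTiter-Glo luminescence, normalized to controls.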
smiles,measurement,value
O=C(Cc1cnc(-c2c(Cl)cccc2Cl)s1)N1CCC2(CC1)OCCO2,cytotoxicity at 10 µM,-0.367%
Cc1nc(NC(=O)CCN2C(=O)c3ccccc3NC2C(C)C)sc1C (configuration not stated),cytotoxicity at 10 µM,0.308%
Cc1ccc(C(=O)NC2CC2)c(-n2cnnn2)c1C,cytotoxicity at 10 µM,-2.27%
O=C(CCc1nnc2ccccn2c1=O)NCc1ccco1,cytotoxicity at 10 µM,-7.51%
O=C(CC1CSc2nccc(=O)n21)NCc1ccco1 (configuration not stated),cytotoxicity at 10 µM,-7.2%
CCCc1cc(=O)n(CC(=O)NCCOC)c(-n2nc(C)cc2C)n1,cytotoxicity at 10 µM,1.69%
CCCC(=O)N1CCC(c2nn(C)c(=O)n2-c2ccccc2)CC1,cytotoxicity at 10 µM,5.91%
CN1[C@H](CN2CCCC2)C[C@@H]2CN(C(=O)c3ccsc3)CC[C@@H]21,cytotoxicity at 10 µM,0.847%
Cc1ccc(CSc2ncc(Br)c(C(=O)O)n2)cc1,cytotoxicity at 10 µM,-2.3%
CC(C)(C)NC(=O)c1nn(C2CCS(=O)(=O)C2)c2c1CCCC2 (configuration not stated),cytotoxicity at 10 µM,10.1%
CC1(C)OCC(CNC(=O)c2cnn(-c3ccc(Cl)cc3)c2N)O1 (configuration not stated),cytotoxicity at 10 µM,2.31%
CC(C)CNC(=O)CN(Cc1ccc(F)cc1)S(C)(=O)=O,cytotoxicity at 10 µM,10.2%
COc1ccccc1C(=O)Nc1c(F)c(C(=O)N2CCCC2)nn1C,cytotoxicity at 10 µM,5.83%
CCCN1CCN(C(=O)C(C)n2cc(Br)cn2)CC1 (configuration not stated),cytotoxicity at 10 µM,-18.8%
CCn1ncc(S(=O)(=O)N[C@@H]2CCC[C@@H](n3ccnc3)[C@@H]2O)c1C,cytotoxicity at 10 µM,1.18%
Cc1ncc(-c2ccccn2)c(CCNC(=O)CCC2CCCO2)n1 (configuration not stated),cytotoxicity at 10 µM,11.7%
OC1(CNc2cccc(F)c2)CCNCC1,cytotoxicity at 10 µM,5.38%
CNC(=O)C(c1cccc(Cl)c1)C(C)C (configuration not stated),cytotoxicity at 10 µM,2.02%
CC(=O)NCCNC(=O)c1sccc1Br,cytotoxicity at 10 µM,4.2%
O=S(=O)(c1cncc(F)c1)N1CCSC2(CCCCC2)C1,cytotoxicity at 10 µM,9.48%
N#Cc1ccc(CNCCc2cc(F)cc3c2OCOC3)cc1,cytotoxicity at 10 µM,6.58%
O=C(NS(=O)(=O)c1cccnc1)C1CC(c2ccccc2)=NO1 (configuration not stated),cytotoxicity at 10 µM,-8.87%
O=c1n(CCNCc2cccc3ccccc23)nc2ccccn12,cytotoxicity at 10 µM,0.551%
CCOc1nnc(CN2CCN(CCOC)C(CC)C2)s1 (configuration not stated),cytotoxicity at 10 µM,-5.73%
Cc1cc(N2CCCC2c2cccnc2)nc(C)n1 (configuration not stated),cytotoxicity at 10 µM,-8.3%
Cn1cccc(NC(=O)NCCOCc2ccccc2)c1=O,cytotoxicity at 10 µM,-37.8%
CCC(=O)Nc1ccc(C(C)Nc2nc3c(cnn3C)c(=O)[nH]2)cc1 (configuration not stated),cytotoxicity at 10 µM,4.01%
Cc1cc(CSCc2cc(C)on2)on1,cytotoxicity at 10 µM,6.42%
COc1ccc(CNC2CCc3ncnn3C2)cc1OCCCC#N (configuration not stated),cytotoxicity at 10 µM,-5.45%
COCC(=O)N[C@H](C(=O)NC(C)c1cccc(C)c1C)C(C)C (some centres not stated),cytotoxicity at 10 µM,5.38%
CC(NC(=O)NCC(C)(C)C(N)=O)c1nc(-c2ccccc2)cs1 (configuration not stated),cytotoxicity at 10 µM,12.7%
CCC(C)NC(=O)CN1CCOCC1 (configuration not stated),cytotoxicity at 10 µM,-5.74%
Cc1ccc(C2COCCN2C(=O)c2ccc(C)s2)o1 (configuration not stated),cytotoxicity at 10 µM,-3.9%
OCC(CO)Nc1cccc(C(F)(F)F)n1,cytotoxicity at 10 µM,0.409%
COCc1noc(C2(c3cccc(Cl)c3)CCOCC2)n1,cytotoxicity at 10 µM,-2.93%
COc1cc(NCc2c(C)noc2C)c(OC)cc1Cl,cytotoxicity at 10 µM,47%
COCCCNC(=O)Nc1cc(-c2ccccc2C)nn1CCO,cytotoxicity at 10 µM,-0.267%
CCOCC1CCN(C(=O)Nc2ccc3c(c2)CCCO3)C1 (configuration not stated),cytotoxicity at 10 µM,10.6%
CC(C)(CNc1cc(F)ccc1F)S(C)(=O)=O,cytotoxicity at 10 µM,-2.94%
Cn1cc(Br)cc1C(=O)NC1(C#N)CC1,cytotoxicity at 10 µM,21.8%
CN(CC(=O)N(CCC#N)c1ccccc1)C1CCc2ccccc21 (configuration not stated),cytotoxicity at 10 µM,3.15%
NCc1ccc(Oc2cccc(Cl)c2Cl)nc1,cytotoxicity at 10 µM,4.75%
NS(=O)(=O)c1ccc(CNCC(=O)NCc2ccc(Cl)cc2Cl)cc1,cytotoxicity at 10 µM,-48.6%
COc1cc(NC2CCCNC2)cc(OC)c1 (configuration not stated),cytotoxicity at 10 µM,-9.57%
COc1ccc(CNC(C)c2cnc3cc(C)nn3c2C)cc1 (configuration not stated),cytotoxicity at 10 µM,-4.86%
Cc1nc(C)c(CNCC2CCCn3ccnc32)s1 (configuration not stated),cytotoxicity at 10 µM,-14.6%
Cc1ccc(CC2CCCN2CC(=O)NCc2ccccn2)cc1 (configuration not stated),cytotoxicity at 10 µM,6.46%
CN(CCCNc1cc(N2CCCC2CO)ncn1)S(C)(=O)=O (configuration not stated),cytotoxicity at 10 µM,-10.2%
OCc1nnc2n1CCN(c1cnccn1)C2,cytotoxicity at 10 µM,5.59%
CC(C)NC(=O)N1CC[C@H]2N(C)CC[C@@]2(C(=O)Nc2cccnc2)CC1,cytotoxicity at 10 µM,-109%
CS(=O)(=O)N1C[C@@H]2COC[C@]2(COCC(=O)N2CCCC2)C1,cytotoxicity at 10 µM,-114%
CN1CCN(S(=O)(=O)C2CC2)Cc2cccnc21,cytotoxicity at 10 µM,-108%
CC(C)N1Cc2c(C(=O)N3CCN(C)CC3)nn(C)c2C1,cytotoxicity at 10 µM,-104%
Cn1ccnc1CN1C[C@@H]2OCCN(c3ncccn3)[C@@H]2C1,cytotoxicity at 10 µM,-73%
CN(Cc1ccncc1)C1CC2(CCN(Cc3ccccn3)CC2)C1,cytotoxicity at 10 µM,-90.4%
CCOCC1CN(C(=O)N2CCCC2)Cc2cnn(CC)c21 (configuration not stated),cytotoxicity at 10 µM,-77.5%
CC1=N[C@@]2(CC[C@@H]3CN(C(=O)NCc4ccccc4C)C[C@@H]32)C(=O)N1,cytotoxicity at 10 µM,-74.9%
Cn1cc(CN2CCCC3(CCN3S(C)(=O)=O)C2)cn1 (configuration not stated),cytotoxicity at 10 µM,-68.4%
CCN1CCC2(COCc3cnc(-c4cccnc4)nc32)C1 (configuration not stated),cytotoxicity at 10 µM,4.04%
Cc1ncc(-c2ccnc(N3CCCCC3)n2)c(=O)[nH]1,cytotoxicity at 10 µM,7.53%
Cc1ccc(C(=O)O)cc1CNC(=O)CN1CC(C)(C)[C@@](C)(O)C1,cytotoxicity at 10 µM,-6.03%
OC1(Cn2ccnc2)CCN(C[C@]2(O)CCCN3CCCC[C@@H]32)CC1,cytotoxicity at 10 µM,0.805%
O=C1OCC(CO)N1Cc1cccc(Cl)c1F (configuration not stated),cytotoxicity at 10 µM,0.739%
CCN(Cc1cn(C)nc1-c1ccc2c(c1)OCCO2)CC1CCCO1 (configuration not stated),cytotoxicity at 10 µM,2.85%
O=C(NC1CCCC1)N1C[C@H]2CN(c3ccncc3)C[C@@]2(C(=O)O)C1,cytotoxicity at 10 µM,11.3%
CCN(CC1CCCCO1)C(=O)CCNC(=O)c1ccccc1F (configuration not stated),cytotoxicity at 10 µM,-42.9%
c1cncc(-c2cccc(-c3ccn(CCN4CCCCC4)n3)c2)c1,cytotoxicity at 10 µM,2.54%
CCCc1ccc(C(=O)N2CCc3c(nc(C)nc3N(C)C)C2)cc1,cytotoxicity at 10 µM,-1.34%
Cn1nc(C2CC2)c2c1NC(=O)CC2c1cc(CN2CCCC2)cs1 (configuration not stated),cytotoxicity at 10 µM,-2.2%
O=C(c1cccc(-n2cccn2)c1)N1CCOC(CCO)C1 (configuration not stated),cytotoxicity at 10 µM,0.0642%
CC(C)N1CCOC(CC(=O)N2CCCN(Cc3cccs3)CC2)C1 (configuration not stated),cytotoxicity at 10 µM,-12.2%
Cc1nccn1CCC(=O)N1CCCN(c2ccccc2)CC1,cytotoxicity at 10 µM,-6.08%
Cc1nn(C)c2nc(NC(C)c3n[nH]c(=O)[nH]3)sc12 (configuration not stated),cytotoxicity at 10 µM,4.91%
CCN(CC)C(=O)c1ccc(Cl)c(NC(=O)c2csnn2)c1,cytotoxicity at 10 µM,7.3%
CNc1ncc(CN(C)C(=O)c2cccc(-n3cnnc3)c2)cn1,cytotoxicity at 10 µM,1.5%
CN(C)C(=O)CN1CC=C(c2cnn(Cc3ccccc3)c2)CC1,cytotoxicity at 10 µM,-6.12%
OC1CN(Cc2cccc(N3CCOCC3)c2)Cc2ccccc21 (configuration not stated),cytotoxicity at 10 µM,-3.15%
CO[C@H]1C[C@@H](O)C12CCN(C(=O)CCSCc1ccc(F)cc1)CC2,cytotoxicity at 10 µM,-5.22%
Cn1ccn2ncc(C(=O)NCc3cccnc3N3CCCC(O)C3)c12 (configuration not stated),cytotoxicity at 10 µM,-8.01%
CN(Cc1cccc(C(=O)Nc2ccnn2C)c1)CC1(C)COC1,cytotoxicity at 10 µM,-5.84%
O=C(CCN1CCCCO1)N1CC[C@H](O)[C@@H](O)C1,cytotoxicity at 10 µM,-1.77%
COCCn1ccnc1CN1CCc2[nH]cnc2C1c1cccc(O)c1 (configuration not stated),cytotoxicity at 10 µM,-2%
O[C@H]1[C@H](NCCc2ccccn2)c2ccccc2C12CCNCC2,cytotoxicity at 10 µM,13.7%
CNS(=O)(=O)CCNC(=O)[C@@]12CNC[C@@H]1CN(C1CCCC1)C2,cytotoxicity at 10 µM,1.3%
CN(CCCc1cnn(C)c1)C(=O)C1CCOC1 (configuration not stated),cytotoxicity at 10 µM,-13.4%
CC(C(=O)Nc1ccc(N2CCCCC2)nc1)n1cncn1 (configuration not stated),cytotoxicity at 10 µM,-31.2%
CCOc1ccc(C(=O)N2CCCC2Cn2cc(C)cn2)cn1 (configuration not stated),cytotoxicity at 10 µM,-20.2%
Cc1cc(C)n(CC2CN(Cc3cnc(C)s3)CCO2)n1 (configuration not stated),cytotoxicity at 10 µM,-19.7%
Cc1cccc(NC2CCN(C(=O)Nc3ccccn3)CC2)n1,cytotoxicity at 10 µM,-7.92%
Cn1c(C2CC2)nc2c1CCN(CCOc1ccccc1C#N)C2,cytotoxicity at 10 µM,-29.8%
CC(C)Cc1nc(CN2CCOC(Cn3cccn3)C2)no1 (configuration not stated),cytotoxicity at 10 µM,-28.9%
CCc1nc(C2CCCN2Cc2nccn2CC(F)(F)F)no1 (configuration not stated),cytotoxicity at 10 µM,-17.2%
CN(C)c1ncccc1CNC(=O)NCCN(C)C1CCCC1,cytotoxicity at 10 µM,-11.9%
CCOCC(O)CN1CCN(C(=O)c2ccc(OC)cc2F)CC1 (configuration not stated),cytotoxicity at 10 µM,-11.9%
Cc1nnc2n1CCN(Cc1csc(-c3ccc(F)cc3)n1)C2,cytotoxicity at 10 µM,-6.78%
NC(=O)c1cc(C2CCCN(CCc3ccccn3)C2)n[nH]1 (configuration not stated),cytotoxicity at 10 µM,-8.44%
COc1ccc(OCCCN2CCOC(Cn3cccn3)C2)cc1 (configuration not stated),cytotoxicity at 10 µM,5.34%
CN(CCNC(=O)Nc1ccncc1)C1CCCCC1,cytotoxicity at 10 µM,-0.39%
Cc1cc(CN(C)C(=O)NC2CCS(=O)(=O)C2)no1 (configuration not stated),cytotoxicity at 10 µM,-1.61%
COCCN1CCc2c(cnc(-c3ccoc3)c2C(=O)O)C1,cytotoxicity at 10 µM,0.908%
CCC(CC)C(=O)N1CCC2(C1)CN(c1ccccc1)C(=O)CN2C (configuration not stated),cytotoxicity at 10 µM,3.5%
CCN1CCOCC12CCN(C(=O)Cc1ccccc1)CC2,cytotoxicity at 10 µM,-75.3%
CCS(=O)(=O)NC[C@]12COC[C@H]1CN(Cc1sccc1C)C2,cytotoxicity at 10 µM,-75.2%
CNC(=O)[C@H]1C[C@@H]2CN(Cc3csc(C)n3)C[C@@H]2N1S(C)(=O)=O,cytotoxicity at 10 µM,-3.78%
O=C(NCc1ccccn1)[C@H]1COC[C@H]2CN(C3CCCC3)C[C@H]21,cytotoxicity at 10 µM,-73.6%
Cc1ccc(C(=O)N2Cc3c(CN4CCCCC4)nn(C)c3C2)o1,cytotoxicity at 10 µM,-1.94%
CC(=O)N1CCCCC12CCCN(Cc1ccco1)C2 (configuration not stated),cytotoxicity at 10 µM,4.59%
CN(C)C[C@]12COC[C@H]1CN(Cc1ccc3c(c1)OCO3)C2,cytotoxicity at 10 µM,-123%
c1csc(CN2Cc3nccn3CC(Cn3cncn3)C2)n1 (configuration not stated),cytotoxicity at 10 µM,-9.35%
O=C(c1cnccn1)N1C[C@H]2CC[C@@H](C1)N(C(=O)Cc1ccsc1)C2,cytotoxicity at 10 µM,-13.3%
COc1ccc(-n2cc3nc(N)[nH]cc-3c2=O)cc1,cytotoxicity at 10 µM,6.25%
Cc1cc(C(=O)NC2CCC3(CCC(=O)N3C)CC2)no1 (configuration not stated),cytotoxicity at 10 µM,-0.361%
